According to ChEMBL document CHEMBL3393015, “Design, synthesis and evaluation of marinopyrrole derivatives as selective inhibitors of Mcl-1 binding to pro-apoptotic Bim and dual Mcl-1/Bcl-xL inhibitors” (Eur J Med Chem, 2015):
Active and inactive are the calls of the source. The calls are words filed in the database; no cut-off is given here.

Key:
MDA-MB-468 [1] = experiment: Reduction in Mcl1 level in human MDA-MB-468 cells at 10 uM; format: functional, cell-based
In short: (§1)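 Human MDA-MB-468 breast cancer cells were exposed to the derivatives at 3 μM, and some at up to 10 μM. Cells were then processed for western blotting. Read-outs were Mcl-1 protein level and caspase 3 cleavage, used as the apoptosis marker.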

MDA-MB-468 [2] = experiment: Induction of apoptosis in human MDA-MB-468 cells assessed as caspase 3 activity at 3 uM for 16 hrs
[3] = biological target: Induced myeloid leukemia cell differentiation protein Mcl-1/Bcl-2-like protein 11 (Homo sapiens, UniProt Q07820); experiment: Inhibition of Mcl1/Bim (unknown origin) by ELISA; format: protein assay
Induced myeloid leukemia cell differentiation protein Mcl-1/Bcl-2-like protein 11, sequence (Q07820 whole entry): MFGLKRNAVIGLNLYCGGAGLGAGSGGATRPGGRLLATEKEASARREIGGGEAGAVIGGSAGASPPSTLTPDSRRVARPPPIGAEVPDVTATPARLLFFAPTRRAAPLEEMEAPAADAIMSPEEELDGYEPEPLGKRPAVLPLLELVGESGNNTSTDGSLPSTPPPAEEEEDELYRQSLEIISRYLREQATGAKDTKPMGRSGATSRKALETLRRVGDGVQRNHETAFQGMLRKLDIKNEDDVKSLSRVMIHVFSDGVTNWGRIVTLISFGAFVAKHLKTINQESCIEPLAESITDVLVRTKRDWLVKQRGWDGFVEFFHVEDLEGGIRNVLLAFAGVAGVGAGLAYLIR
Induced myeloid leukemia cell differentiation protein Mcl-1/Bcl-2-like protein 11, sequence (O43521 whole entry, further chain): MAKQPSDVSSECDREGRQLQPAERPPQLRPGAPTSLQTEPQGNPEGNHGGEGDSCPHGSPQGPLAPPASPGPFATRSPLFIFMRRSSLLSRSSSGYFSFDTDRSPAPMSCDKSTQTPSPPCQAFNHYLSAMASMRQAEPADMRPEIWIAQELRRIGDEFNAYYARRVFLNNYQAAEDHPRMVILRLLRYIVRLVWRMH

[4] = biological target: Bcl-xL/Bcl-2-like protein 11 (Homo sapiens, UniProt Q07817); experiment: Inhibition of Bcl-xL/Bim (unknown origin) by ELISA; format: protein assay
Bcl-xL/Bcl-2-like protein 11, sequence (Q07817 whole entry): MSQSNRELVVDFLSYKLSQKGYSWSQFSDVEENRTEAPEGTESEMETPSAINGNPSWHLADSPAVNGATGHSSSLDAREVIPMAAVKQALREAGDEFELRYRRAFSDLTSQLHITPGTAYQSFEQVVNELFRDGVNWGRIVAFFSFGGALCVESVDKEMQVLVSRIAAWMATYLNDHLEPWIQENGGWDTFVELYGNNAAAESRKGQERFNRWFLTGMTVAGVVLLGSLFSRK
Bcl-xL/Bcl-2-like protein 11, sequence (O43521 whole entry, further chain): as the sequence (O43521 whole entry, further chain) above

MDA-MB-468 [5] = experiment: Induction of apoptosis in human MDA-MB-468 cells assessed as caspase 3 activity at 10 uM for 16 hrs; format: functional, cell-based; in short: as §1
MDA-MB-468 [6] = experiment: Reduction in Mcl1 level in human MDA-MB-468 cells at 3 uM; format: functional, cell-based; in short: as §1

CCc1ccc(C(=O)c2[nH]c(Cl)c(Cl)c2-n2c(C(=O)c3ccc(CC)cc3O)cc(Cl)c2Cl)c(O)c1 was tested, and the Activity (MDA-MB-468 [1]) was “Active” and the Activity (MDA-MB-468 [2]) was “Active”.
Work on O=C(c1ccccc1O)c1[nH]c(Cl)c(Cl)c1-n1c(C(=O)c2cccc(Cl)c2O)cc(Cl)c1Cl yielded an IC50 [3] of 4.1 µM and an IC50 [4] of 10.1 µM.
In the case of O=C(O)CSc1ccc(C(=O)c2[nH]c(Cl)c(Cl)c2-n2c(C(=O)c3ccc(SCC(=O)O)cc3O)cc(Cl)c2Cl)c(O)c1, the IC50 [4] is reported as greater than 100 µM, the Activity (MDA-MB-468 [1]) is reported as “inactive” and the Activity (MDA-MB-468 [5]) is reported as “inactive”.
With O=C(c1ccccc1O)c1[nH]c(Cl)c(Cl)c1-n1c(C(=O)c2ccccc2O)cc(Cl)c1Cl the IC50 [4] was 16.4 µM.
O=C(c1ccc(OS(=O)(=O)C(F)(F)F)cc1O)c1[nH]c(Cl)c(Cl)c1-n1c(C(=O)c2ccccc2O)cc(Cl)c1Cl was tested, and the IC50 [3] was 1 µM, the IC50 [4] was 2.1 µM and the Activity (MDA-MB-468 [1]) was “Active”. For the same molecule, the Activity (MDA-MB-468 [2]) was “Active”.
For O=C(c1ccc(C(F)(F)F)cc1O)c1[nH]c(Cl)c(Cl)c1-n1c(C(=O)c2ccc(C(F)(F)F)cc2O)cc(Cl)c1Cl, the IC50 [3] was 8.1 µM, the IC50 [4] was 9.7 µM and the Activity (MDA-MB-468 [1]) was “Active”. The Activity (MDA-MB-468 [2]) was “Active”.
O=C(c1ccccc1O)c1[nH]c(Cl)c(Cl)c1-n1c(C(=O)c2c(O)cccc2F)cc(Cl)c1Cl was tested, and the IC50 [3] was 13.1 µM, the IC50 [4] was 43.7 µM and the Activity (MDA-MB-468 [1]) was “inactive”. The Activity (MDA-MB-468 [5]) was “inactive”.
In the case of O=C(O)Cn1cc(-c2cc(O)c(C(=O)c3[nH]c(Cl)c(Cl)c3-n3c(C(=O)c4cc(Cl)c(-c5cn(CC(=O)O)nn5)cc4O)cc(Cl)c3Cl)cc2Cl)nn1, the IC50 [4] is reported as greater than 50 µM, the Activity (MDA-MB-468 [1]) is reported as “inactive” and the Activity (MDA-MB-468 [5]) is reported as “inactive”.
CC(C)(C)OC(=O)Cn1cc(-c2ccc(C(=O)c3[nH]c(Cl)c(Cl)c3-n3c(C(=O)c4ccc(-c5cn(CC(=O)OC(C)(C)C)nn5)cc4O)cc(Cl)c3Cl)c(O)c2)nn1 was tested, and the IC50 [3] was 5.1 µM, the IC50 [4] was 8.1 µM and the Activity (MDA-MB-468 [1]) was “inactive”. For the same molecule, the Activity (MDA-MB-468 [5]) was “inactive”.
In the case of C#Cc1ccc(C(=O)c2[nH]c(Cl)c(Cl)c2-n2c(C(=O)c3ccc(C#C)cc3O)cc(Cl)c2Cl)c(O)c1, the Activity (MDA-MB-468 [1]) is reported as “Active” and the Activity (MDA-MB-468 [2]) is reported as “Active”.
In the case of CCOC(=O)CSc1ccc(C(=O)c2[nH]c(Cl)c(Cl)c2-n2c(C(=O)c3ccc(SCC(=O)OCC)cc3O)cc(Cl)c2Cl)c(O)c1, the Activity (MDA-MB-468 [6]) is reported as “inactive”.
O=C(c1ccccc1O)c1[nH]c(Cl)c(Cl)c1-n1c(C(=O)c2cc(Cl)ccc2O)cc(Cl)c1Cl was tested, and the IC50 [3] was 3.9 µM, the IC50 [4] was 18.3 µM and the Activity (MDA-MB-468 [1]) was “inactive”. The Activity (MDA-MB-468 [2]) was “inactive”.
In the case of CCOC(=O)Cn1cc(-c2ccc(C(=O)c3[nH]c(Cl)c(Cl)c3-n3c(C(=O)c4ccc(-c5cn(CC(=O)OCC)nn5)cc4O)cc(Cl)c3Cl)c(O)c2)nn1, the IC50 [4] is reported as greater than 100 µM, the Activity (MDA-MB-468 [1]) is reported as “inactive” and the Activity (MDA-MB-468 [5]) is reported as “inactive”.
Cn1c(Cl)c(Cl)c(-n2c(C(=O)c3ccccc3O)cc(Cl)c2Cl)c1C(=O)c1ccccc1O gave an IC50 [3] greater than 100 µM and an IC50 [4] of 7.9 µM.
In the case of O=C(c1cc(Cl)c(O)cc1O)c1[nH]c(Cl)c(Cl)c1-n1c(C(=O)c2cc(Cl)c(O)cc2O)cc(Cl)c1Cl, the IC50 [3] is reported as 10.7 µM, the IC50 [4] is reported as greater than 50 µM and the Activity (MDA-MB-468 [1]) is reported as “inactive”. The Activity (MDA-MB-468 [5]) was “inactive”.
In the case of CCOC(=O)Cn1cc(-c2cc(O)c(C(=O)c3[nH]c(Cl)c(Cl)c3-n3c(C(=O)c4cc(Cl)c(-c5cn(CC(=O)OCC)nn5)cc4O)cc(Cl)c3Cl)cc2Cl)nn1, the IC50 [4] is reported as greater than 100 µM, the Activity (MDA-MB-468 [1]) is reported as “inactive” and the Activity (MDA-MB-468 [5]) is reported as “inactive”.
CC(C)(C)OC(=O)Cn1cc(-c2cc(O)c(C(=O)c3[nH]c(Cl)c(Cl)c3-n3c(C(=O)c4cc(Cl)c(-c5cn(CC(=O)OC(C)(C)C)nn5)cc4O)cc(Cl)c3Cl)cc2Cl)nn1 gave an IC50 [3] of 1.6 µM and an IC50 [4] of 14 µM.
For O=C(c1ccc(-c2cn(-c3ccccc3)nn2)cc1O)c1[nH]c(Cl)c(Cl)c1-n1c(C(=O)c2ccc(-c3cn(-c4ccccc4)nn3)cc2O)cc(Cl)c1Cl, the IC50 [3] was 1.5 µM and the IC50 [4] was 0.8 µM.
With O=C(c1ccc(-c2cn(C3CCCCC3)nn2)cc1O)c1[nH]c(Cl)c(Cl)c1-n1c(C(=O)c2ccc(-c3cn(C4CCCCC4)nn3)cc2O)cc(Cl)c1Cl the IC50 [3] was 1.4 µM, the IC50 [4] was 3.8 µM and the Activity (MDA-MB-468 [1]) was “inactive”. The Activity (MDA-MB-468 [5]) was “inactive”.
For Cc1cc(O)c(C(=O)c2[nH]c(Cl)c(Cl)c2-n2c(C(=O)c3cc(Cl)c(C)cc3O)cc(Cl)c2Cl)cc1Cl, the Activity (MDA-MB-468 [1]) was “Active” and the Activity (MDA-MB-468 [2]) was “Active”.
With CC1(C)CCC(c2ccc(Cl)cc2)=C(CN2CCN(c3ccc(C(=O)NS(=O)(=O)c4ccc(N[C@H](CCN5CCOCC5)CSc5ccccc5)c(S(=O)(=O)C(F)(F)F)c4)cc3)CC2)C1 the Activity (MDA-MB-468 [6]) was “inactive”.
In the case of O=C(c1ccc(-c2cn(Cc3ccccc3)nn2)cc1O)c1[nH]c(Cl)c(Cl)c1-n1c(C(=O)c2ccc(-c3cn(Cc4ccccc4)nn3)cc2O)cc(Cl)c1Cl, the IC50 [3] is reported as 3.3 µM, the IC50 [4] is reported as 1.6 µM and the Activity (MDA-MB-468 [1]) is reported as “inactive”. For the same molecule, the Activity (MDA-MB-468 [5]) was “inactive”.
O=C(c1ccccc1O)c1[nH]c(Cl)c(Cl)c1-n1c(C(=O)c2ccc(Cl)cc2O)cc(Cl)c1Cl was tested, and the IC50 [3] was 6.5 µM, the IC50 [4] was 9.2 µM and the Activity (MDA-MB-468 [1]) was “Active”. For the same molecule, the Activity (MDA-MB-468 [5]) was “Active”.
O=C(O)Cn1cc(-c2ccc(C(=O)c3[nH]c(Cl)c(Cl)c3-n3c(C(=O)c4ccc(-c5cn(CC(=O)O)nn5)cc4O)cc(Cl)c3Cl)c(O)c2)nn1 was tested, and the IC50 [4] was greater than 50 µM, the Activity (MDA-MB-468 [1]) was “inactive” and the Activity (MDA-MB-468 [5]) was “inactive”.
Molecule COc1ccccc1C(=O)c1c(-n2c(C(=O)c3ccccc3OC)cc(Cl)c2Cl)c(Cl)c(Cl)n1C has an IC50 [3] of 15.5 µM and an IC50 [4] of 64.9 µM.
COc1ccccc1C(=O)c1[nH]c(Cl)c(Cl)c1-n1c(C(=O)c2ccc(Cl)cc2OC)cc(Cl)c1Cl was tested, and the IC50 [3] was 8 µM, the IC50 [4] was 9.5 µM and the Activity (MDA-MB-468 [1]) was “inactive”. For the same molecule, the Activity (MDA-MB-468 [5]) was “inactive”.
With O=C(c1ccc(P(=O)(O)O)cc1O)c1[nH]c(Cl)c(Cl)c1-n1c(C(=O)c2ccc(P(=O)(O)O)cc2O)cc(Cl)c1Cl the Activity (MDA-MB-468 [1]) was “inactive” and the Activity (MDA-MB-468 [5]) was “inactive”.
O=C(c1ccccc1O)c1[nH]c(Cl)c(Cl)c1-n1c(C(=O)c2cc(F)ccc2O)cc(Cl)c1Cl was tested, and the IC50 [3] was 8.9 µM, the IC50 [4] was 13.3 µM and the Activity (MDA-MB-468 [1]) was “Active”. For the same molecule, the Activity (MDA-MB-468 [5]) was “Active”.
C=Cc1ccc(C(=O)c2[nH]c(Cl)c(Cl)c2-n2c(C(=O)c3ccc(C=C)cc3O)cc(Cl)c2Cl)c(O)c1 was tested, and the IC50 [3] was 3.7 µM, the IC50 [4] was 3.5 µM and the Activity (MDA-MB-468 [1]) was “Active”. The Activity (MDA-MB-468 [2]) was “Active”.
In the case of O=C(c1ccc(O)cc1O)c1[nH]c(Cl)c(Cl)c1-n1c(C(=O)c2ccc(O)cc2O)cc(Cl)c1Cl, the IC50 [3] is reported as 39.5 µM, the IC50 [4] is reported as greater than 50 µM and the Activity (MDA-MB-468 [1]) is reported as “inactive”. For the same molecule, the Activity (MDA-MB-468 [5]) was “inactive”.
With CCCCCCCCn1cc(-c2ccc(C(=O)c3[nH]c(Cl)c(Cl)c3-n3c(C(=O)c4ccc(-c5cn(CCCCCCC)nn5)cc4O)cc(Cl)c3Cl)c(O)c2)nn1 the IC50 [3] was 0.6 µM and the IC50 [4] was 0.5 µM.
For O=C(c1ccccc1O)c1[nH]c(Cl)c(Cl)c1-n1c(C(=O)c2ccc(F)cc2O)cc(Cl)c1Cl, the IC50 [3] was 9.6 µM, the IC50 [4] was 21.3 µM and the Activity (MDA-MB-468 [1]) was “Active”. For the same molecule, the Activity (MDA-MB-468 [2]) was “Active”.
